Measurements published in ChEMBL document CHEMBL3232819, “Synthesis and biological evaluation of new pyrazolone-pyridazine conjugates as anti-inflammatory and analgesic agents” (Bioorg Med Chem, 2014).
pIC50: −log10 of the molar value.

Columns and labels:
[1] = tested on: Mus musculus; assay: Antiinflammatory activity in Swiss Albino mouse assessed as inhibition of carrageenan-induced IL-6 production in serum at 25 mg/kg, po administered 30 mins before carrageenan challenge after 30 mins by ELISA (reference value: 23.8 +/- 2.5 ng/ml); type: functional
[2] = tested on: Mus musculus; assay: Analgesic activity in Swiss Albino mouse assessed as inhibition of acetic acid-induced writhing at 25 mg/kg, po administered 30 mins before to acetic acid challenge measured for 15 mins relative to vehicle-treated control; type: functional; design: scale not given: the % may be the effect or the level left
How it was run: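 Male Swiss albino mice, 25–32 g, n=6/group, dosed by oral gavage (5 mL/kg) in 1% CMC; vehicle controls. Mice habituated 30 min in test cage. Writhing induced by 0.1 mL 1% acetic acid ip at 30 min post-dose. Abdominal contractions counted for 15 min from the 5th min after injection. % protection = (n−n0)/n × 100 using group mean writhes. Mean ± SEM, one-way ANOVA/Bonferroni.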

[3] = tested on: Mus musculus; assay: Antiinflammatory activity in Swiss Albino mouse assessed as inhibition of carrageenan-induced TNFalpha production in serum at 25 mg/kg, po administered 30 mins before carrageenan challenge after 30 mins by ELISA (reference value: 15.48 +/- 0.31 ng/ml); type: functional
[4] = tested on: Mus musculus; assay: Antiinflammatory activity in Swiss Albino mouse assessed as inhibition of carrageenan-induced paw edema at 25 mg/kg, po administered 30 mins before carrageenan challenge relative to vehicle-treated control; type: functional; design: scale not given: the % may be the effect or the level left
How it was run: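 Male Swiss albino mice, 25–32 g, six per group, given drug in 1% CMC orally 30 min before subplantar right hind paw injection of carrageenan (1% w/v in 0.9% saline, 0.05 mL/mouse). […] Mean ± SEM, one-way ANOVA/Bonferroni.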

[5] = target: T1, Prostaglandin G/H synthase 1 (Ovis aries, UniProt P05979); assay: Inhibition of ovine COX1 using arachidonic acid as substrate assessed as conversion of PGH2 to PGF2alpha after 10 mins by EIA
T1 sequence (P05979 whole entry): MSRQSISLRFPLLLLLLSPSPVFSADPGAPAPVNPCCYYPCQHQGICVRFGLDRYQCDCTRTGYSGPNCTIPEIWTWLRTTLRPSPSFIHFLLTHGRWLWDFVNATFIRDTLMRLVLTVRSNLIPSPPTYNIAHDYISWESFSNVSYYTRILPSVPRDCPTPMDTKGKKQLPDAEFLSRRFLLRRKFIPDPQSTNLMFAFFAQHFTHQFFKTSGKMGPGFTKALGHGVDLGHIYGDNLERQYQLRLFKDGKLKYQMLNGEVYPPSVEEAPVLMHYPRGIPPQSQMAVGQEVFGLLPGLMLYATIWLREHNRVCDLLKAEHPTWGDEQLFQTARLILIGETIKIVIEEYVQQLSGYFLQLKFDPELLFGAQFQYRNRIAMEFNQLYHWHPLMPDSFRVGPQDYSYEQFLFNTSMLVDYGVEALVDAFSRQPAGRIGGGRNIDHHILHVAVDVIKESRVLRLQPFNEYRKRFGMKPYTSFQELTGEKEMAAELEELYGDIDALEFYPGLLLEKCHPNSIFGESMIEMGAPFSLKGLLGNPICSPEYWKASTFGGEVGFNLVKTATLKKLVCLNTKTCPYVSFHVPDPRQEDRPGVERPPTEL
How it was run: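 Ovine COX-1 EIA kit: enzyme with heme and DMSO-dissolved sample in 0.1 M Tris-HCl pH 8, 5 mM EDTA, 2 mM phenol, preincubated 10 min at 37 °C; arachidonic acid added (final 100 µM), stopped after 2 min with HCl, SnCl2 reduction 5 min RT; PGF2α by EIA (18 h RT, Ellman's, 410 nm). IC50 versus untreated control incubations.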

Question: Which results are given for O=C1CC(Nc2ccccc2Nc2ccc(Cl)nn2)=NN1?
Answer: Activity [1]: 21.4 ng/mL; Activity [2]: 33.4%; Activity [3]: 13.2 ng/mL; Activity [4]: 11.2%

Question: How did the Activity [1] turn out when CCOc1ccc(Nc2ccccc2NC2=NNC(=O)C2)nn1 was run?
Answer: The Activity was 22.4 ng/mL.

Question: What about the Activity [2] of the same molecule?
Answer: Its Activity is 18.2%.

Question: And the Activity [3]?
Answer: The Activity was 12.4 ng/mL.

Question: And the Activity [4]?
Answer: The Activity was 10.2%.

Question: With CN1CCN(c2ccc(Nc3ccccc3NC3=NNC(=O)C3)nn2)CC1 as the molecule, how does the Activity [1] read?
Answer: Its Activity is 19.5 ng/mL.

Question: What about the Activity [2] of the same molecule?
Answer: The Activity was 41.2%.

Question: And the Activity [3]?
Answer: Its Activity is 9.34 ng/mL.

Question: What about the Activity [4] of the same molecule?
Answer: The Activity was 35.3%.

Question: O=C1CC(Nc2ccccc2Nc2ccc(N3CCCCC3)nn2)=NN1 was tested. Which Activity [1] did it give?
Answer: Its Activity is 16.5 ng/mL.

Question: And the Activity [2]?
Answer: The Activity was 55.6%.

Question: And the pIC50 [5]?
Answer: Its pIC50 is 5.50.

Question: And the Activity [3]?
Answer: The Activity was 7.5 ng/mL.

Question: What about the Activity [4] of the same molecule?
Answer: The Activity was 59.4%.

Question: For O=C1CC(Nc2ccccc2Nc2ccc(N3CCOCC3)nn2)=NN1, which Activity [1] is on record?
Answer: The Activity was 11.8 ng/mL.

Question: What about the Activity [2] of the same molecule?
Answer: Its Activity is 63.7%.

Question: And the pIC50 [5]?
Answer: Its pIC50 is 5.54.

Question: And the Activity [3]?
Answer: Its Activity is 7.2 ng/mL.

Question: What about the Activity [4] of the same molecule?
Answer: Its Activity is 62.3%.

Question: Which Activity [1] does the source give for O=C1CC(Nc2ccccc2Nc2ccc(Nc3ccccc3Cl)nn2)=NN1 here?
Answer: Its Activity is 10.65 ng/mL.

Question: And the Activity [2]?
Answer: The Activity was 57.2%.

Question: And the pIC50 [5]?
Answer: Its pIC50 is 5.40.

Question: What about the Activity [3] of the same molecule?
Answer: Its Activity is 6.4 ng/mL.

Question: What about the Activity [4] of the same molecule?
Answer: Its Activity is 54.3%.

Question: For O=C1CC(Nc2ccccc2Nc2ccc(Nc3ccc(Cl)cc3)nn2)=NN1, which Activity [1] is on record?
Answer: The Activity was 9.76 ng/mL.

Question: What about the Activity [2] of the same molecule?
Answer: Its Activity is 68.3%.

Question: And the pIC50 [5]?
Answer: The pIC50 was 5.35.

Question: What about the Activity [3] of the same molecule?
Answer: Its Activity is 7.12 ng/mL.

Question: What about the Activity [4] of the same molecule?
Answer: Its Activity is 35.4%.

Question: Which Activity [1] does the source give for O=C1CC(Nc2ccccc2Nc2ccc(Nc3ccccc3F)nn2)=NN1 here?
Answer: Its Activity is 17.3 ng/mL.

Question: And the Activity [2]?
Answer: The Activity was 36.1%.

Question: And the Activity [3]?
Answer: Its Activity is 11.2 ng/mL.

Question: What about the Activity [4] of the same molecule?
Answer: The Activity was 11.2%.

Question: Which results are given for O=C1CC(Nc2ccccc2Nc2ccc(Nc3cccc([N+](=O)[O-])c3)nn2)=NN1?
Answer: Activity [1]: 18.3 ng/mL; Activity [2]: 13.2%; Activity [3]: 13.5 ng/mL; Activity [4]: 5.4%

Question: NS(=O)(=O)c1ccc(Nc2ccc(Nc3ccccc3NC3=NNC(=O)C3)nn2)cc1 was tested. Which Activity [1] did it give?
Answer: Its Activity is 21.43 ng/mL.

Question: And the Activity [2]?
Answer: Its Activity is 11.3%.

Question: And the Activity [3]?
Answer: Its Activity is 16.7 ng/mL.

Question: What about the Activity [4] of the same molecule?
Answer: Its Activity is 15.4%.

Question: With NC(=O)c1ccccc1Nc1ccc(Nc2ccccc2NC2=NNC(=O)C2)nn1 as the molecule, how does the Activity [1] read?
Answer: Its Activity is 22.3 ng/mL.

Question: What about the Activity [2] of the same molecule?
Answer: The Activity was 13.2%.

Question: And the Activity [3]?
Answer: Its Activity is 12.5 ng/mL.

Question: What about the Activity [4] of the same molecule?
Answer: Its Activity is 18.2%.

Question: Which results are given for NC(=O)c1ccccc1Oc1ccc(Nc2ccccc2NC2=NNC(=O)C2)nn1?
Answer: Activity [1]: 22.6 ng/mL; Activity [2]: 14.2%; Activity [3]: 11.98 ng/mL; Activity [4]: 9.3%

Question: For O=C([O-])Cc1ccccc1Nc1c(Cl)cccc1Cl.[Na+] [DICLOFENAC SODIUM], which Activity [1] is on record?
Answer: The Activity was 7.6 ng/mL.

Question: What about the Activity [2] of the same molecule?
Answer: Its Activity is 83.3%.

Question: And the Activity [3]?
Answer: The Activity was 5.01 ng/mL.

Question: What about the Activity [4] of the same molecule?
Answer: The Activity was 61.5%.
